Data from publication PMC4708961 (Drug Design, Development and Therapy, 2016).

Experiments:
ACE = target: T1, ACE (Oryctolagus cuniculus, UniProt P12822); assay: In vitro ACE inhibition assay; format: biochemical; settings: IC50, ACE from rabbit lung acetone powder; substrate HHL
T1 sequence (P12822 34-1310): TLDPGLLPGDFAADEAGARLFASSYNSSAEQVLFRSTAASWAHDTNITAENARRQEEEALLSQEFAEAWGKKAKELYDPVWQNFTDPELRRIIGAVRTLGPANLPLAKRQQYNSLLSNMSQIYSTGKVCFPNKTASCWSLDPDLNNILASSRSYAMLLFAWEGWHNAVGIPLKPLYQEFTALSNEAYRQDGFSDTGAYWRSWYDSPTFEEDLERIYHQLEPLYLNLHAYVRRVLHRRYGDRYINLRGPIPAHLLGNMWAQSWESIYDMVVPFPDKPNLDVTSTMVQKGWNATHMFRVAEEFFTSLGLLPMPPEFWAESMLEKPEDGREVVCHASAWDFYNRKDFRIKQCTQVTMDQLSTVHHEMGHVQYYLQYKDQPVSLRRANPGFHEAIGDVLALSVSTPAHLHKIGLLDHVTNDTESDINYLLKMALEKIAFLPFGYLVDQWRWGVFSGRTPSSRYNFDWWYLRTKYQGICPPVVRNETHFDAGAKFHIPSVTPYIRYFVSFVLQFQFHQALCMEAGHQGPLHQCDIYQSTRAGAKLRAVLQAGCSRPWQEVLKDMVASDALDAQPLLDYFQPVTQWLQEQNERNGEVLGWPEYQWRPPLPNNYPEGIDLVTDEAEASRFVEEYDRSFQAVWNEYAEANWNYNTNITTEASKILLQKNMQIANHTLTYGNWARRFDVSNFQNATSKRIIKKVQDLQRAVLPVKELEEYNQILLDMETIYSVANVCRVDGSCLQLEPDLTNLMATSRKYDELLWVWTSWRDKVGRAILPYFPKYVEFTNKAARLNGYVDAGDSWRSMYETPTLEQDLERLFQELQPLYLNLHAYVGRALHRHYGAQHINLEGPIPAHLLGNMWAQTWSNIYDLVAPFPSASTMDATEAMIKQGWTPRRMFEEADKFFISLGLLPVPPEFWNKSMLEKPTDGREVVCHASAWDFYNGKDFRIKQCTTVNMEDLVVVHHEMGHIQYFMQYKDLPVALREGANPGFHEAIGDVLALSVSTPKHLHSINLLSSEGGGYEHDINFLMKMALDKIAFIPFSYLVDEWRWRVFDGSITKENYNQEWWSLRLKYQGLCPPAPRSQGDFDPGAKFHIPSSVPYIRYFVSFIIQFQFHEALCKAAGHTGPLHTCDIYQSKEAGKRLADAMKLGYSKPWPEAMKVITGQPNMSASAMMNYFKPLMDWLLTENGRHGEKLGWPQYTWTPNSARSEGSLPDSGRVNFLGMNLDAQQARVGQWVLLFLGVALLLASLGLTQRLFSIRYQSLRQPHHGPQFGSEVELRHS

[1] = Bioavailability study after oral administration in mice; format: in vivo
In short: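 Swiss Webster mice aged 20–25 weeks, in control and test groups (n=5), were dosed orally by dosing needle at 3 mg per 30 g body weight; a comparator group received 2 g/kg orally. Plasma was precipitated with 40% methanol and spun at 14,000 rpm for 10 min. The supernatant was run on RP-Amide HPLC (50 mmol/L NaH2PO4 pH 4.3 to 70% acetonitrile gradient, 0.7 mL/min) with electrochemical detection.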

NO donor activity = settings: 100 μmol, phosphate buffer pH 7.4, 5 mM L-cysteine, 3 hours at 37°C
In short: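 Test compound in DMSO (100 μmol) was added to 50 mM phosphate buffer pH 7.4 with 5 mM L-cysteine hydrochloride and held 3 h at 37°C. Griess reagent was then added, and absorbance at 550 nm was read after 20 min against a 5–50 μM sodium nitrite calibration curve. Release was expressed as mol nitrite detected per mol test compound ×100.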

[2] = experimental rats; cited from earlier work
isolated rat hearts = assay: Vasodilator activity on isolated rat hearts; settings: 10 μg test compound
[3] = mice, 3 mg per 30 g body weight
[4] = isolated rat heart, BaCl2-induced reduction

IC50 (ACE)	SMILES	also measured
50.9 µM	CCN1C/C(=C\c2ccccc2)C(=O)/C(=C/c2ccccc2)C1 [Compound 4a, (3E,5E)-3,5-dibenzylidene-1-ethylpiperidin-4-one]	–
51.1 µM	CCCN1C/C(=C\c2ccccc2)C(=O)/C(=C/c2ccccc2)C1 [Compound 4b, (3E,5E)-3,5-dibenzylidene-1-propylpiperidin-4-one]	–
64.4 µM	CCCCN1C/C(=C\c2ccccc2)C(=O)/C(=C/c2ccccc2)C1 [Compound 4c, (3E,5E)-3,5-dibenzylidene-1-butylpiperidin-4-one]	–
78.5 µM	CCCCCN1C/C(=C\c2ccccc2)C(=O)/C(=C/c2ccccc2)C1 [Compound 4d, (3E,5E)-3,5-dibenzylidene-1-pentylpiperidin-4-one]	–
32.2 µM	CCN1C/C(=C\c2ccc(O)c(O)c2)C(=O)/C(=C/c2ccc(O)c(O)c2)C1 [Compound 4e, (3E,5E)-3,5-bis(3,4-dihydroxybenzylidene)-1-ethylpiperidin-4-one]	–
20.1 µM	CCCN1C/C(=C\c2ccc(O)c(O)c2)C(=O)/C(=C/c2ccc(O)c(O)c2)C1 [Compound 4f, (3E,5E)-3,5-bis(3,4-dihydroxybenzylidene)-1-propylpiperidin-4-one]	–
41.3 µM	CCCCN1C/C(=C\c2ccc(O)c(O)c2)C(=O)/C(=C/c2ccc(O)c(O)c2)C1 [Compound 4g, (3E,5E)-1-butyl-3,5-bis(3,4-dihydroxybenzylidene) piperidin-4-one]	–
48.6 µM	CCCCCN1C/C(=C\c2ccc(O)c(O)c2)C(=O)/C(=C/c2ccc(O)c(O)c2)C1 [Compound 4h, (3E,5E)-3,5-bis(3,4-dihydroxybenzylidene)-1-pentylpiperidin-4-one]	–
3.21 µM	CCN1C/C(=C\c2cc(OC)c(OC)c(OC)c2)C(=O)/C(=C/c2cc(OC)c(OC)c(OC)c2)C1 [Compound 4i, (3E,5E)-1-ethyl-3,5-bis(3,4,5-trimethoxybenzylidene) piperidin-4-one]	–
1.23 µM	CCCN1C/C(=C\c2cc(OC)c(OC)c(OC)c2)C(=O)/C(=C/c2cc(OC)c(OC)c(OC)c2)C1 [Compound 4j, (3E,5E)-1-propyl-3,5-bis(3,4,5-trimethoxybenzylidene) piperidin-4-one]	in vivo bioavailability ([1]; mice): better in vivo bioavailability compared with curcumin; plasma concentration [1, 3]: 35 µM; time until first detected in plasma [1, 3]: 10 min
4.45 µM	CCCCN1C/C(=C\c2cc(OC)c(OC)c(OC)c2)C(=O)/C(=C/c2cc(OC)c(OC)c(OC)c2)C1 [Compound 4k, (3E,5E)-1-butyl-3,5-bis(3,4,5-trimethoxybenzylidene) piperidin-4-one]	–
6.65 µM	CCCCCN1C/C(=C\c2cc(OC)c(OC)c(OC)c2)C(=O)/C(=C/c2cc(OC)c(OC)c(OC)c2)C1 [Compound 4l, (3E,5E)-1-pentyl-3,5-bis(3,4,5-trimethoxybenzylidene) piperidin-4-one]	NO donor activity (percentage of NO2) (NO donor activity): highest donor activity
95.1 µM	CCN1C/C(=C\c2ccc([N+](=O)[O-])cc2)C(=O)/C(=C/c2ccc([N+](=O)[O-])cc2)C1 [Compound 4m, (3E,5E)-1-ethyl-3,5-bis(4-nitrobenzylidene)piperidin-4-one]	–
90.2 µM	CCCN1C/C(=C\c2ccc([N+](=O)[O-])cc2)C(=O)/C(=C/c2ccc([N+](=O)[O-])cc2)C1 [Compound 4n, (3E,5E)-3,5-bis(4-nitrobenzylidene)-1-propylpiperidin-4-one]	–
131 µM	CCCCN1C/C(=C\c2ccc([N+](=O)[O-])cc2)C(=O)/C(=C/c2ccc([N+](=O)[O-])cc2)C1 [Compound 4o, (3E,5E)-1-butyl-3,5-bis(4-nitrobenzylidene)piperidin-4-one]	–
120 µM	CCCCCN1C/C(=C\c2ccc([N+](=O)[O-])cc2)C(=O)/C(=C/c2ccc([N+](=O)[O-])cc2)C1 [Compound 4p, (3E,5E)-3,5-bis(4-nitrobenzylidene)-1-pentylpiperidin-4-one]	–
–	COc1cc(/C=C/C(=O)CC(=O)/C=C/c2ccc(O)c(OC)c2)ccc1O [curcumin]	oral bioavailability [2]: very poor; time until first observed in the blood ([1]; curcumin 2 g/kg): ~80 min; NO donor activity (percentage of NO2) (NO donor activity): did not result in any significant changes; heart rate (isolated rat hearts): did not result in any significant changes; cardiac output (isolated rat hearts; [4]): did not result in any significant changes; stroke volume (isolated rat hearts; [4]): did not result in any significant changes
